Measured values published in ChEMBL document CHEMBL1145542, “Discovery of a new class of potent, selective, and orally bioavailable CRTH2 (DP2) receptor antagonists for the treatment of allergic inflammatory diseases” (J Med Chem, 2008).

Experiments:
[1] = molecular target: Cytochrome P450 2C19 (Homo sapiens, UniProt P33261); assay: Inhibition of human recombinant CYP2C19; type: ADME
Outline: (§1)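 Human recombinant CYP1A2, 2C9, 2C19, 2D6 and 3A4, each turning an isoform-specific fluorogenic substrate into a fluorescent product; test compound up to 10 µM final in 1% DMSO; fluorescence read-out.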

[2] = molecular target: Cytochrome P450 2C9 (Homo sapiens, UniProt P11712); assay: Inhibition of human recombinant CYP2C9; type: ADME; outline: as §1
[3] = molecular target: T1, Prostaglandin D2 receptor 2 (Homo sapiens, UniProt Q9Y5Y4); assay: Displacement of [3H]PGD2 from human CRTH2 receptor expressed in CHO cells; type: cell-based
T1 sequence (Q9Y5Y4 whole entry): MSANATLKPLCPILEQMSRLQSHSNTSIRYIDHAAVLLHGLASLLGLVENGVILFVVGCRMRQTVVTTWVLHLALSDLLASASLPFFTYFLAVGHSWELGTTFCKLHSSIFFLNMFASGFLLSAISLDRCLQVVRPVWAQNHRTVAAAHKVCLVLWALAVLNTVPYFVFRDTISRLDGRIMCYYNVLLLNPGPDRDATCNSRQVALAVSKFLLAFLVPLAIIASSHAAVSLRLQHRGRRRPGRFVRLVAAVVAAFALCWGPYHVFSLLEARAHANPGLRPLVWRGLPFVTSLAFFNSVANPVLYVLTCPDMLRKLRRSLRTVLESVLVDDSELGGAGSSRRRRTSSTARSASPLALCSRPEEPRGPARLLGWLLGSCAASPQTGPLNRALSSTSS
Outline: (§2)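 Scintillation proximity competition assay: 2–5 µg human or mouse CRTH2 membranes (nitrogen-cavitation, differential centrifugation) with WGA-SPA beads and 1.5 nM [3H]PGD2 in 10 mM HEPES/KOH pH 7.4, 10 mM MnCl2, protease inhibitors, 1% Me2SO, 90 min shaking at room temperature. Nonspecific binding with 1 µM PGD2. Ki by Cheng–Prusoff, mean of ≥3 independent experiments.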

[4] = molecular target: T1, Prostaglandin D2 receptor 2; assay: Antagonist activity at human CRTH2 receptor expressed in CHO cell membrane by [35S]GTP-gamma-S binding assay; type: functional, cell membranes
Outline: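 [35S]GTPγS binding at 30 °C on 10 µg human CRTH2 membranes in 20 mM HEPES/KOH pH 7.4, 10 mM MgCl2, 10 µg/mL saponin, 3 µM GDP, 150 mM NaCl, 2% Me2SO. PGD2 preincubation 10 min (antagonist mode: 80 nM PGD2), then 0.15 nM [35S]GTPγS for 30 min. Nonspecific binding with 10 µM GTPγS; stopped by centrifugation, scintillation counting.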

[5] = molecular target: T2, Cytochrome P450 1A2 (Homo sapiens, UniProt P05177); assay: Inhibition of human recombinant CYP1A2; type: ADME; outline: as §1
T2 sequence (P05177 whole entry): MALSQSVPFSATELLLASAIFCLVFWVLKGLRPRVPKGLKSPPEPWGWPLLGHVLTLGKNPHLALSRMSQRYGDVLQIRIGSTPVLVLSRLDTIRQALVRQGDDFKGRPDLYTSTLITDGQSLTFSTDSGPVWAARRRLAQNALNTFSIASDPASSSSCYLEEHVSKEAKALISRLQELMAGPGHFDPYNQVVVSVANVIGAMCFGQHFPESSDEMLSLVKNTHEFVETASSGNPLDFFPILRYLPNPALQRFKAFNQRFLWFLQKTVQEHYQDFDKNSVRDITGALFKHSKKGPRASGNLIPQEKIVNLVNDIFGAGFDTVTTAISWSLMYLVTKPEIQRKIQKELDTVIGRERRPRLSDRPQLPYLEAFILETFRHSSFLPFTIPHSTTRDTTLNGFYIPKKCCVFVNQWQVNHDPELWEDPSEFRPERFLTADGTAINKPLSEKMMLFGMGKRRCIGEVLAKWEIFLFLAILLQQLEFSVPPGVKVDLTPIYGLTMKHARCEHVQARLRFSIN

[6] = Apparent permeability across human Caco-2 cell membrane at 10 uM; type: ADME, cell-based
Outline: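 Caco-2 monolayers grown 21 days on Transwell filters; TEER above 800 ohm·cm² required. 10 µM test compound in HBSS added apically (A to B) or basolaterally (B to A), 2 h at 37 °C. Both compartments sampled, analysed by LC/MS-MS.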

[7] = molecular target: T3, Prostaglandin D2 receptor 2 (Mus musculus, UniProt Q9Z2J6); assay: Displacement of [3H]PGD2 from mouse CRTH2 receptor expressed in HEK293 cells; type: cell-based; outline: as §2
T3 sequence (Q9Z2J6 whole entry): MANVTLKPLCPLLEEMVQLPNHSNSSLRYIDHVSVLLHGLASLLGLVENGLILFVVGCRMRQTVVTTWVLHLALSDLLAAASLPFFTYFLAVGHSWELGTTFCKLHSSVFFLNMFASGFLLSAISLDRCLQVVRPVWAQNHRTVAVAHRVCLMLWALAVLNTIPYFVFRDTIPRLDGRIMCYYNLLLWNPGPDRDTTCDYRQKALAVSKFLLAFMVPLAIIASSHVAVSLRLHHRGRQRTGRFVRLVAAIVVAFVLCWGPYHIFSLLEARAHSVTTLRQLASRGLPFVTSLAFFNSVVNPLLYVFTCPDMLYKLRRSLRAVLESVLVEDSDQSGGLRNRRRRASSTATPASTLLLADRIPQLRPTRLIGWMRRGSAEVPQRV

[8] = Intrinsic clearance per mg of protein in rat liver microsomes at 3 uM; type: ADME, Microsome
Outline: (§3)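 Rat or human liver microsomes (0.5 mg/mL final) in 0.1 M phosphate pH 7.4 with 3 µM compound (1% DMSO), preincubated at 37 °C, started with 1 mM NADPH. Quenched with cold acetonitrile at 0, 15, 30, 45 min; LC/MS-MS of compound disappearance gives intrinsic clearance.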

[9] = molecular target: Cytochrome P450 3A4 (Homo sapiens, UniProt P08684); assay: Inhibition of human recombinant CYP3A4; type: ADME; outline: as §1
[10] = molecular target: Cytochrome P450 2D6 (Homo sapiens, UniProt P10635); assay: Inhibition of human recombinant CYP2D6; type: ADME; outline: as §1
[11] = Cmax in Beagle dog at 1 mg/kg, iv; type: ADME, organism-based, Canis lupus familiaris; parameters: dose 1 mg/kg, route intravenous; details: in vivo
Outline: (§4)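 Three male beagle dogs, crossover design; 1 mg/kg given as a solution, iv bolus and oral gavage. Serial blood sampled up to 48 h post dose. Individual plasma samples analysed by LC-MS/MS; PK parameters derived by non-compartmental analysis.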

[12] = Cmax in Beagle dog at 1 mg/kg, po; details: in vivo
[13] = molecular target: Prostaglandin E2 receptor EP2 subtype (Homo sapiens, UniProt P43116); assay: Inhibition of prostanoid EP2 receptor
[14] = molecular target: T4, Prostaglandin D2 receptor (Homo sapiens, UniProt Q13258); assay: Inhibition of prostaglandin D2 receptor
T4 sequence (Q13258 whole entry): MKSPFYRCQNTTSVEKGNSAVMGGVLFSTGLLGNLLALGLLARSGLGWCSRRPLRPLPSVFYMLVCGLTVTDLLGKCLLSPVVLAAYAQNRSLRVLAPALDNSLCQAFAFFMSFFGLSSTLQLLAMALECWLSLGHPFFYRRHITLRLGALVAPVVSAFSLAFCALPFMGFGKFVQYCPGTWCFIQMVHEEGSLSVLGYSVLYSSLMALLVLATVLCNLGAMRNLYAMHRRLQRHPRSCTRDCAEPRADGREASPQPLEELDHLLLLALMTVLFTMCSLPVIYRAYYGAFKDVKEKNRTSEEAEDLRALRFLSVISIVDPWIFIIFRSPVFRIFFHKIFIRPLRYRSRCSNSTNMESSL

[15] = Half life in rat at 5 mg/kg, po; type: ADME, organism-based; parameters: dose 5 mg/kg, route oral; details: in vivo
Outline: (§5)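 Male Sprague–Dawley or Janvier rats, three per route, dosed by oral gavage or iv bolus. Serial blood drawn through an indwelling carotid catheter up to 24 h post dose. Plasma pooled by time point, analysed by LC-MS/MS; non-compartmental analysis.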

[16] = Volume of distribution at steady state in Beagle dog at 1 mg/kg, iv; type: ADME, organism-based, Canis lupus familiaris; parameters: dose 1 mg/kg, route intravenous; details: in vivo, read-out: Vdss; outline: as §4
[17] = Inhibition of prostanoid EP3 receptor
[18] = AUC (0 to last t) in rat at 1 mg/kg, iv; type: ADME, organism-based; parameters: time 0 - last, dose 1 mg/kg, route intravenous; details: plasma; outline: as §5
[19] = Inhibition of prostanoid EP4 receptor
[20] = Lipophilicity, log D of the compound; type: physicochemical; details: octanol/water
[21] = Tmax in Beagle dog at 1 mg/kg, iv; type: ADME, organism-based, Canis lupus familiaris; parameters: dose 1 mg/kg, route intravenous; details: in vivo; outline: as §4
[22] = Tmax in Beagle dog at 1 mg/kg, po; details: in vivo
[23] = Volume of distribution at steady state in rat at 1 mg/kg, iv; type: ADME, organism-based; parameters: dose 1 mg/kg, route intravenous; details: in vivo, read-out: Vdss; outline: as §5
[24] = Tmax in rat at 1 mg/kg, iv; type: ADME, organism-based; parameters: dose 1 mg/kg, route intravenous; details: in vivo; outline: as §5
[25] = Half life in rat at 1 mg/kg, iv; type: ADME, organism-based; parameters: dose 1 mg/kg, route intravenous; details: in vivo; outline: as §5
[26] = Intrinsic clearance per mg of protein in human liver microsomes at 3 uM; type: ADME, Microsome; outline: as §3
[27] = Oral bioavailability in rat at 5 mg/kg; type: ADME, organism-based; details: in vivo; outline: as §5
[28] = Cmax in rat at 5 mg/kg, po; type: ADME, organism-based; parameters: dose 5 mg/kg, route oral; details: in vivo; outline: as §5
[29] = AUC (0 to last t) in rat at 5 mg/kg, po; type: ADME, organism-based; parameters: time 0 - last, dose 5 mg/kg, route oral; details: plasma; outline: as §5
[30] = Half life in Beagle dog at 1 mg/kg, po; details: in vivo
[31] = Clearance in Beagle dog at 1 mg/kg, iv; type: ADME, organism-based, Canis lupus familiaris; parameters: dose 1 mg/kg, route intravenous; details: in vivo; outline: as §4
[32] = Tmax in rat at 5 mg/kg, po; type: ADME, organism-based; parameters: dose 5 mg/kg, route oral; details: in vivo; outline: as §5
[33] = AUC (0 to last t) in Beagle dog at 1 mg/kg, iv; type: ADME, organism-based, Canis lupus familiaris; parameters: time 0 - last, dose 1 mg/kg, route intravenous; details: plasma; outline: as §4
[34] = Oral bioavailability in Beagle dog at 1 mg/kg; type: ADME, organism-based, Canis lupus familiaris; details: in vivo; outline: as §4
[35] = Clearance in rat at 1 mg/kg, iv; type: ADME, organism-based; parameters: dose 1 mg/kg, route intravenous; details: in vivo; outline: as §5
[36] = Cmax in rat at 1 mg/kg, iv; type: ADME, organism-based; parameters: dose 1 mg/kg, route intravenous; details: in vivo; outline: as §5
[37] = Half life in Beagle dog at 1 mg/kg, iv; type: ADME, organism-based, Canis lupus familiaris; parameters: dose 1 mg/kg, route intravenous; details: in vivo; outline: as §4
[38] = AUC (0 to last t) in Beagle dog at 1 mg/kg, po; type: ADME, organism-based, Canis lupus familiaris; parameters: time 0 - last, dose 1 mg/kg, route oral; details: plasma; outline: as §4
[39] = Inhibition of prostanoid FP receptor

Cytochrome P450 2C19, sequence (P33261 whole entry, canonical isoform): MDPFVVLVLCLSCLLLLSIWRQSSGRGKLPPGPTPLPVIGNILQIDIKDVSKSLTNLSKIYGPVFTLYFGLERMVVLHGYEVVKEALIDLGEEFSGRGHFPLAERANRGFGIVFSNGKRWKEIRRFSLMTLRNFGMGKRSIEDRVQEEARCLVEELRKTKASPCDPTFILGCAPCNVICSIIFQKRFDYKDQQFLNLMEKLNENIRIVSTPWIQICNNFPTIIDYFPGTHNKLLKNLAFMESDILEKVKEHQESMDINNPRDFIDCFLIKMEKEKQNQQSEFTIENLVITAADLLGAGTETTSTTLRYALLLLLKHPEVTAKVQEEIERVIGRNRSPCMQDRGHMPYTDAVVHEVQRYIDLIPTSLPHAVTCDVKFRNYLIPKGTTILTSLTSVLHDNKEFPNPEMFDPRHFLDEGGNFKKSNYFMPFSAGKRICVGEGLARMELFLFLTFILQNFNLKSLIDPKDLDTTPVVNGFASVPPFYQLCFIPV
Cytochrome P450 3A4, sequence (P08684 whole entry): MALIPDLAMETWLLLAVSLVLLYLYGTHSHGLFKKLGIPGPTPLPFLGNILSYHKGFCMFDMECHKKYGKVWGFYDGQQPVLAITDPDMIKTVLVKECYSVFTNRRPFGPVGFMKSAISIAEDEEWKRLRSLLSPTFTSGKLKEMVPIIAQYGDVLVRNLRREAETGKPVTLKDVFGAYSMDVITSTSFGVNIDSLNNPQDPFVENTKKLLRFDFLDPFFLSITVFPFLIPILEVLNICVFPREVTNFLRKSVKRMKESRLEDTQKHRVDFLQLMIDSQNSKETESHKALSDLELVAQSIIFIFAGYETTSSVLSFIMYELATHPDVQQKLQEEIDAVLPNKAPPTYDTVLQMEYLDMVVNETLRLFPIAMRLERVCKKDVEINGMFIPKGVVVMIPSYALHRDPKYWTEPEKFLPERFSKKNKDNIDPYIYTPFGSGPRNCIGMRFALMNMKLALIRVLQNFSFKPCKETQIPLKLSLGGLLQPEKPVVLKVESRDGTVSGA
Cytochrome P450 2D6, sequence (P10635 whole entry): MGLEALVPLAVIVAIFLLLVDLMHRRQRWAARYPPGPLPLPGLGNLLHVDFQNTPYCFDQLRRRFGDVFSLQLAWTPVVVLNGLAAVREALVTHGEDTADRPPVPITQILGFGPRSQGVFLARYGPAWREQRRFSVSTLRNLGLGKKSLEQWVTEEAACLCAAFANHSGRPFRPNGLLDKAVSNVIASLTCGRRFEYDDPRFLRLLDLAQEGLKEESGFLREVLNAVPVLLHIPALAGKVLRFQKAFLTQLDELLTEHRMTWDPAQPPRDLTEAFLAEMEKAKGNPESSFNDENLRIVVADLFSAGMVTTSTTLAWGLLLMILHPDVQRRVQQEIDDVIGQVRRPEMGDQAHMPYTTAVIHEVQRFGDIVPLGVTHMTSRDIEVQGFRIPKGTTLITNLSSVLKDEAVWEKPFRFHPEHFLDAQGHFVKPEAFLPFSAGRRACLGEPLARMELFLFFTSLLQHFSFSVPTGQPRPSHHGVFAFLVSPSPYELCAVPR
Cytochrome P450 2C9, sequence (P11712 whole entry): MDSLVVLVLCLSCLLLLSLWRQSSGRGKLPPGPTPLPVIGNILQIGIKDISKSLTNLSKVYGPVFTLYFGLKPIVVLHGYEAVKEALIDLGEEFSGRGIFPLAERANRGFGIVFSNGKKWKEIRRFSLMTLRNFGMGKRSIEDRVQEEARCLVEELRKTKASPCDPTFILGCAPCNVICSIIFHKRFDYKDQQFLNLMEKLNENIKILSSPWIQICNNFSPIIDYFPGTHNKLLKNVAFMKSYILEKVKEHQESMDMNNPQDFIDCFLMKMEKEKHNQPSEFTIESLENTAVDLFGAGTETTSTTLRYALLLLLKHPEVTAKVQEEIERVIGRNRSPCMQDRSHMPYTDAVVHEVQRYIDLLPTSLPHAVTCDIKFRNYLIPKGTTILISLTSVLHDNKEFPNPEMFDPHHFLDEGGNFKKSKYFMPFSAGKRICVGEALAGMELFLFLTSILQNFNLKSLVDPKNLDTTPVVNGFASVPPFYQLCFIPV
Prostaglandin E2 receptor EP2 subtype, sequence (P43116 whole entry): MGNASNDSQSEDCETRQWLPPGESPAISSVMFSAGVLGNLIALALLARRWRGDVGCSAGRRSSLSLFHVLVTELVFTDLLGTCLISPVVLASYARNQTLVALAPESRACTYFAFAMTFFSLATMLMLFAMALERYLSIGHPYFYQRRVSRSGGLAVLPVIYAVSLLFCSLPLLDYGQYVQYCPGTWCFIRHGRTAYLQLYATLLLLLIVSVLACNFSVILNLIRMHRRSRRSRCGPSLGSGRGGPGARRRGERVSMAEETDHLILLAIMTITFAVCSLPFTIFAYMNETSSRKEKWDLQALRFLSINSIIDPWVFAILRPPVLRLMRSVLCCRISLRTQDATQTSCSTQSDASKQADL

Question: With O=C(O)CN1C(=O)C2(CC(=O)N(Cc3ccccc3)C2=O)c2cc(Cl)ccc21 (stereo not drawn) as the compound, how does the IC50 [1] read?
Answer: > 10 µM

Question: And the IC50 [2]?
Answer: > 10 µM

Question: And the Ki [3]?
Answer: 0.196 µM

Question: And the IC50 [4]?
Answer: 0.418 µM

Question: What about the IC50 [5] of the same compound?
Answer: > 10 µM

Question: And the Papp at 10 µM [6]?
Answer: 3 ×10⁻⁶ cm/s

Question: And the Ki [7]?
Answer: 0.15 µM

Question: And the microsomal CLint at 3 µM [8]?
Answer: 9 µL/min/mg

Question: And the IC50 [9]?
Answer: > 10 µM

Question: And the IC50 [10]?
Answer: > 10 µM

Question: What does the source list for O=C(O)CN1C(=O)[C@@]2(CC(=O)N(Cc3ccccc3F)C2=O)c2cc(Cl)ccc21?
Answer: Cmax [11]: 2570 ng/mL; Cmax [12]: 503 ng/mL; IC50 [13]: > 30 µM; IC50 [14]: > 30 µM; half-life [15]: 4.2 h; Vd [16]: 2 L/kg; IC50 [17]: > 30 µM; AUC(0-t) [18]: 1250 ng·h/mL; IC50 [19]: > 30 µM; Ki [3]: 0.023 µM; Papp at 10 µM [6]: 2.4 ×10⁻⁶ cm/s; logD [20]: -1; Ki [7]: 0.022 µM; Tmax [21]: 0 h; Tmax [22]: 2 h; Vd [23]: 0.9 L/kg; microsomal CLint at 3 µM [8]: 23 µL/min/mg; Tmax [24]: 0 h; half-life [25]: 1 h; microsomal CLint at 3 µM [26]: 15 µL/min/mg; bioavailability [27]: 40%; Cmax [28]: 297 ng/mL; AUC(0-t) [29]: 2480 ng·h/mL; half-life [30]: 3 h; clearance [31]: 8.33 mL/min/kg; Tmax [32]: 0.5 h; AUC(0-t) [33]: 2020 ng·h/mL; bioavailability [34]: 120%; clearance [35]: 13.3 mL/min/kg; Cmax [36]: 1990 ng/mL; half-life [37]: 7 h; AUC(0-t) [38]: 2350 ng·h/mL; IC50 [39]: > 30 µM
